The list is not random: actives were taken first. Their share in the collection is about 4.5%.
p97 inhibitor: blocks human p97 ATPase activity | P55072 | recombinant p97 ATPase, Kinase-Glo ATP luminescence, 3 h | inhibition, % at 8 µM | 0.42% of 220,000 active; in the data active means inhibition above about 15%;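 further: 0% = DMSO vehicle and 100% = wells lacking enzyme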
Target sequence (P55072 whole entry, looked up): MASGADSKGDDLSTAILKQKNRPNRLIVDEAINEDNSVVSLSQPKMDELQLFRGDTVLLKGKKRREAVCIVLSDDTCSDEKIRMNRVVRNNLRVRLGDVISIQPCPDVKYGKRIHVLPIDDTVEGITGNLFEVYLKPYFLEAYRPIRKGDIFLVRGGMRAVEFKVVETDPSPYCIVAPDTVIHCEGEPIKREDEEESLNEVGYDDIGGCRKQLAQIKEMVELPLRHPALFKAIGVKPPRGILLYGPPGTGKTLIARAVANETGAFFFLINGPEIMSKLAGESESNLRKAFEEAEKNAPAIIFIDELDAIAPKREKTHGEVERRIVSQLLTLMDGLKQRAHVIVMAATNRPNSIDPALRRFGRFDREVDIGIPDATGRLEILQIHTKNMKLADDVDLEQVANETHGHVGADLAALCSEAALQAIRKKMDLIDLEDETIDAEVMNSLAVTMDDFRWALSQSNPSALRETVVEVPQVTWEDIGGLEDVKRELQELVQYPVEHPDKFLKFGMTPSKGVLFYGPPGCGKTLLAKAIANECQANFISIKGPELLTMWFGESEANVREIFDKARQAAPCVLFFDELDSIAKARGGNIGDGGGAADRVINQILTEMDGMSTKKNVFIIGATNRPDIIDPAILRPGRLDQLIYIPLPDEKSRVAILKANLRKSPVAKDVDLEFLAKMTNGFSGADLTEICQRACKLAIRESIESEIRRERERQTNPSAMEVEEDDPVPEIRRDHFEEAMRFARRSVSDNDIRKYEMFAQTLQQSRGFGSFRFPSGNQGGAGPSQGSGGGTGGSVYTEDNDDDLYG
UPR XBP1 act: adaptive UPR (XBP1) activation | activation, % at 20 µM | CHO-XBP1 luciferase reporter, IRE1-XBP1 UPR activation, luminescence; percent of tunicamycin response, DMSO as zero | 0.33% of 330,000 active | AID 463104;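 active means versus positive control, 20 µM dose yields 30% or more activation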;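 further: 100% = tunicamycin at 10 µg/mL and 0% = DMSO only wells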
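Assay system: IRE1-XBP1 luciferase reporter CHO line. Input: 1000 cells/well. Buffer or medium: F12 with 10% serum. Doses: 20 µM, 1% DMSO. Times: overnight seeding at 37 °C, 6 h compound treatment at 37 °C. Technique: Steady-Glo luciferase glow luminescence, 10 min after reagent addition.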
PfM18AAP inh: blocks P. falciparum M18 aspartyl aminopeptidase; recombinant PfM18AAP, H-Glu-NHMec fluorogenic cleavage; inhibition, % at 7.35 µM; 1.2% of 290,000 active;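 active means inhibition above the campaign mean inhibition over all tested compounds plus 3 SD, cut at about 28% in these data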;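 further: 0% = plate median of test compound wells and 100% = 2 mM ZnCl2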
CHOP inhibitor: blocks CHOP induction under ER stress; CHO-K1 CHOP-promoter luciferase, tunicamycin-induced, 15-18 h; inhibition, % at 10 µM; 3.8% of 220,000 active;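 active means compounds that reduced the stress-induced luciferase reporter signal by more than about 70% of percent inhibition, limit read from the data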;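 further: 0% = tunicamycin plus vehicle and 100% = wells without tunicamycin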
CHOP UPR activ: apoptotic UPR (CHOP) activation; AID 449763; CHO-CHOP luciferase reporter, luminescence; percent of tunicamycin response over DMSO baseline; 0.34% of 330,000 active; activation, % at 10 µM;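 active means at 10 µM dose, activation of 40% or more, normalized to positive control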;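 further: 100% = tunicamycin at 10 µg/mL and 0% = DMSO alone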
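System: CHO-CHOP luciferase reporter cell line; amount: 500 cells/well; buffer or medium: F12 medium containing 10% fetal bovine serum; incubation: 6 h compound exposure at 37 °C after overnight seeding; measured by: luciferase luminescence after 10 min with Steady-Glo reagent; evaluation: % reporter activation, DMSO baseline versus tunicamycin full activation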
HCV NS3 hel inh: inhibitors of Hepatitis C virus NS3 helicase. inhibition, % at 10.9 µM. NS3 helicase DNA unwinding, Cy5 molecular beacon fluorescence. 0.56% of 290,000 active;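 active means inhibition above the mean of all tested compounds plus 3 SD, set per campaign, cut at about 35% in these data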;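 further: 0% = DMSO wells and 100% = thioflavine S control wells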
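test system = hepatitis C virus NS3 helicase domain fragment enzyme | reagent = annealed dual-labelled DNA beacon duplex, ATP-started | times = 1 h at 25 °C | detection = Cy5 fluorescence, 0 and 60 min reads | read-out basis = percent inhibition from t60/t0 fluorescence ratio | control set = DMSO and thioflavine S | replication = one well per compound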
NS3 hel confirm: HCV NS3 helicase inhibition, confirmation assay; shares compounds with HCV NS3 hel inh; NS3 helicase DNA unwinding, Cy5 molecular beacon fluorescence; inhibition, % at 10.9 µM; 31% of 1,600 active; AID 1943;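 active means inhibition above the mean of all tested compounds plus 3 SD, cutoff set per campaign, cut at about 36% in these data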
DNA FID counter: counter-screen for HCV NS3 helicase inhibitors: DNA intercalator displacement; shares compounds with HCV NS3 hel inh; DNA fluorescent intercalator displacement, fluorescence; inhibition, % at 7.9 µM; 4% of 1,600 active; AID 1945; in the data active means inhibition above about 37%;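 further: 0% = vehicle and 100% = reference compound; higher means more displacement of ethidium bromide from the DNA hairpin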
DNA FID DR: counter-screen for HCV NS3 helicase inhibitors: DNA intercalator displacement dose response. IC50, µM. 120 tested, under 10 active. shares compounds with HCV NS3 hel inh. AID 2172. fluorescent intercalator displacement from DNA, fluorescence; call rule not given here
Active calls of the source: *; . = not tested or not shown.

SMILES | p97 inhibitor | UPR XBP1 act | PfM18AAP inh | CHOP inhibitor | CHOP UPR activ | HCV NS3 hel inh | NS3 hel confirm | DNA FID counter | others
O=c1cc(NCc2ccccc2)[nH]c(=O)[nH]1 | . | 0 | . | . | 0 | . | . | .
O=C(Cn1nc(-c2ccco2)ccc1=O)Nc1ccc(Br)cc1 | . | -9 | -15 | . | 2 | 40* | -16 | -4
CS(=O)(=O)c1sc2nc(-c3cccs3)cc(-c3ccccc3)c2c1N | 4 | 1 | 8 | 30 | -3 | 46* | 78* | 10
COc1ccc(-n2ncc3c2CC(C)(C)CC3NC(=O)CCn2cncn2)cc1 (configuration not stated) | . | -4 | 1 | . | -2 | -2 | . | .
CSCC[C@H](NC(=O)C1CCN(S(=O)(=O)c2ccc(C)cc2C)CC1)c1nc2ccccc2[nH]1 | . | -5 | . | . | 1 | . | . | .
Cc1ccc(S(=O)(=O)Nc2ccc3[nH]ccc3c2)cc1 | . | -2 | 5 | . | 3 | -3 | . | .
O=C(O)C(Cc1ccccc1)Nc1ccc([N+](=O)[O-])cc1[N+](=O)[O-] (configuration not stated) | . | 1 | 1 | . | 3 | 38* | -23 | 4
Cc1nc(N[C@@H](Cc2c[nH]c3ccccc23)C(=O)O)c2oc3ccccc3c2n1 | 2 | 0 | 8 | 7 | -1 | 42* | -5 | -10
O=[N+]([O-])c1ccc(/C=C/C2=NN(c3ccccc3)C(c3ccco3)C2)o1 (configuration not stated) | 1 | . | -1 | 3 | . | 8 | . | .
COc1ccc(NC(C)=O)cc1S(=O)(=O)NCCc1ccccn1 | . | 0 | . | . | 0 | . | . | .
CCCOc1ccc(C2C(C(=O)c3ccc(C)o3)=C(O)C(=O)N2Cc2ccco2)cc1OCC (configuration not stated) | . | -3 | 13 | . | 1 | 37* | 55* | -38 | DNA FID DR=>79
S=C(N/N=C/c1ccc(Br)cc1)N1CCCCC1 | . | 1 | 14 | . | 8 | 11 | . | .
COc1ccc(C2CC(c3cccs3)=NN2S(C)(=O)=O)cc1OC (configuration not stated) | 4 | 2 | -3 | 3 | 2 | 10 | . | .
COc1ccc(CCNC(=O)CSc2ccc3ccccc3c2)cc1OC | -3 | 3 | -6 | 31 | 1 | 1 | . | .
O=C(O)c1cccc(-n2cccc2/C=C/[N+](=O)[O-])c1 | 9 | -2 | 24 | 5 | 1 | 41* | 41* | 13
CC(=C\c1ccccc1)/C=C1/SC(=S)N(CCCC(=O)O)C1=O | . | -14 | -6 | . | -2 | 59* | 61* | -10
CCCCNC(=O)[C@@](CC)(ONc1ccccc1C(F)(F)F)c1cccc2ccccc12 | . | -4 | . | . | 2 | . | . | .
COc1ccc(S(=O)(=O)N2CCN(S(=O)(=O)c3ccc4c(c3)OCCO4)CC2)cc1C | -2 | -2 | 0 | 18 | 1 | 7 | . | .
O=C(/C=C/c1ccco1)Nc1sc2c(c1C(=O)O)CCC2 | 7 | 1 | 6 | -49 | 4 | 47* | 19 | 19
COc1ccc(C(=O)N/C(=C\c2ccccc2)C(=O)Nc2ccccc2C(=O)O)cc1 | . | -2 | . | . | -1 | . | . | .
CCCOc1ccc(C2C(C(=O)c3ccc(C)o3)=C(O)C(=O)N2Cc2ccco2)cc1 (configuration not stated) | . | 0 | 6 | . | 1 | 71* | 98* | -37
Cc1ccccc1CSCC(=O)NC(=O)NCc1ccco1 | -2 | -1 | 6 | 37 | -3 | 17 | . | .
CN(C)c1ccc(N=C/C=C2/N(C)c3ccccc3C2(C)C)cc1 | -3 | . | 18 | 0 | . | 36* | -13 | 42*
Cc1cc(C)c(NC(=O)CNC(=O)COC(=O)Cc2ccccc2C)c(C)c1 | . | 2 | . | . | -1 | . | . | .
CCc1ccc(NC(=O)CCc2nnc3ccc(N4CCCC4)nn23)cc1 | . | 0 | 3 | . | 1 | -3 | . | .
SMILES | p97 inhibitor | UPR XBP1 act | PfM18AAP inh | CHOP inhibitor | CHOP UPR activ | HCV NS3 hel inh | NS3 hel confirm | DNA FID counter | others
Cc1cc2c(cc1S(=O)(=O)CCC(=O)NCCc1ccccc1)OCC(=O)N2 | . | -1 | 2 | . | 0 | 3 | . | .
Cc1ccc(-c2csc(/C(C#N)=C(\O)CN3CCN(C(=O)c4ccco4)CC3)n2)cc1 | -2 | 0 | -12 | 39 | -3 | 37* | 42* | -14
O=C(N/N=C/c1cc(Cl)cc([N+](=O)[O-])c1O)c1ccc2c(c1)OCO2 | . | 0 | 6 | . | 4 | 52* | -8 | 7
O=C(O)c1cc(NC(=S)NC(=O)C(c2ccccc2)c2ccccc2)ccc1Cl | 2 | -2 | 4 | 30 | -2 | 41* | 76* | -5
COc1ccc(OC)c(C2C(C(=O)c3cc4ccccc4o3)=C(O)C(=O)N2c2cc(C)on2)c1 (configuration not stated) | 3 | 6 | 18 | -6 | -1 | 37* | 80* | -6 | DNA FID DR=>79
O=C(COC(=O)c1cc[n+]([O-])cc1)Nc1ccc(F)c([N+](=O)[O-])c1 | 4 | -2 | -2 | -23 | -1 | -2 | . | .
CCOc1ccc(/C=C2\SC(=S)N(NS(=O)(=O)c3ccccc3)C2=O)cc1OC | -5 | -1 | -17 | 3 | 2 | 42* | 79* | 5
Cn1ccnc1Sc1ccc(/C=N/NC(=O)c2ccccc2O)cc1[N+](=O)[O-] | 2 | 2 | -11 | 27 | 4 | 47* | -4 | 13
O=[N+]([O-])c1ccc(N2CCN(S(=O)(=O)c3ccc4ccccc4c3)CC2)cc1NCC1CCCO1 (configuration not stated) | 2 | 4 | -1 | 34 | -1 | 53* | 6 | -7
Cc1ccc(OCCC(=O)OCC(=O)NC(=O)NC2CCCCC2)cc1 | . | 0 | . | . | -2 | . | . | .
CCc1nnc(N/N=C/c2c(F)cccc2Cl)n1N | . | -2 | 14 | . | 2 | 13 | . | .
O=C1/C(=C\c2ccco2)SC(=S)N1C1CCS(=O)(=O)C1 (configuration not stated) | 9 | -3 | 29* | 1 | -4 | 38* | -10 | -2
O=C(O)c1ccc(-n2cccc2/C=C2/NC(=O)N(c3cccc(Cl)c3)C2=O)cc1 | 7 | . | 11 | 5 | . | 41* | 70* | -17 | DNA FID DR=>79
C=CCn1c(SCC(=O)NCCCC)nc2scc(-c3ccco3)c2c1=O | 3 | -1 | -25 | 93* | -1 | 50* | 82* | -9 | DNA FID DR=>79
CCCCn1c(N)c(N(CC(C)C)C(=O)CSC(C)C(=O)Nc2cc(C)on2)c(=O)[nH]c1=O (configuration not stated) | . | -5 | . | . | 0 | . | . | .
COc1ccccc1-c1nnc2sc(COc3ccc(Cl)cc3Cl)nn12 | 4 | 1 | -1 | 37 | -1 | 3 | . | .
Nc1c(O)ccc2c1C(=O)c1ccccc1C2=O | 0 | . | 9 | -2 | . | 43* | 11 | 27
O=C1C(=O)N(Cc2ccco2)C(c2cccc(Cl)c2)/C1=C(\O)c1ccc2c(c1)OCCO2 (configuration not stated) | 1 | 5 | -1 | 5 | 1 | 47* | 83* | -28 | DNA FID DR=>79

Compound activity deposited in PubChem BioAssay by several laboratories.
